Screening results from PubChem BioAssay.
Only some compounds are listed: those with a hit (about 3.6% of all), similar ones and a draw of the others.
PAFAH1B3 inh = PAFAH1B3 (human) inhibition. Q15102. recombinant PAFAH1B3, FP-rhodamine probe, fluorescence polarization. inhibition, % at 3.39 µM. hit rate 0.28% among 340,000;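 active means inhibition above the screen-wide average of all tested compounds plus 3 SD, cut at about 25% in these data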
pPAFAH FP inh = pPAFAH (human) enzyme inhibition | Q13093 | AID 463082 | recombinant pPAFAH, FP-rhodamine probe fluorescence polarization | hit rate 1.5% among 330,000 | inhibition, % at 3.39 µM;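 active means inhibition above the mean inhibition across the screen plus 3 SD, cut at about 25% in these data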;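 further: inhibitors block binding of the rhodamine activity-based probe so polarization drops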
Target sequence (Q13093 whole entry, looked up): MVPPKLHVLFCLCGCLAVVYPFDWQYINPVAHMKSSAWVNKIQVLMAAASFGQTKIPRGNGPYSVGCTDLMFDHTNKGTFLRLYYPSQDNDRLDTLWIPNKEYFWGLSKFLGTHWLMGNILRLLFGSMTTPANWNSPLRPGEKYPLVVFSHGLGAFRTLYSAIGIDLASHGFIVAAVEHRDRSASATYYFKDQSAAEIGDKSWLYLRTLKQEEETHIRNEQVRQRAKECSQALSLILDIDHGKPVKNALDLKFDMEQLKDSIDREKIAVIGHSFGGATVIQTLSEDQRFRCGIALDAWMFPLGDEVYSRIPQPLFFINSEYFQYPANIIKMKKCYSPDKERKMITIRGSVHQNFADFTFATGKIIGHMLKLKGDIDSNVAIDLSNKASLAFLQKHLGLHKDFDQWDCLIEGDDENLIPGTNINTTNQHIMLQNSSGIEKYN
VIM-2 inh = blocks Pseudomonas aeruginosa VIM-2 metallo-beta-lactamase. purified VIM-2, nitrocefin hydrolysis, epi-absorbance fluorescence. inhibition, % at 5.6 µM. hit rate 0.89% among 290,000. AID 1527;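 active means inhibition above the mean of all tested compounds plus 3 SD, cutoff set per screening run, cut at about 7.5% in these data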;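 further: red hydrolysis product quenches plate fluorescence so inhibitors raise well fluorescence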
PAFAH2 inh = PAFAH2 (human) inhibition | Q99487 | recombinant PAFAH2, FP-rhodamine activity probe, fluorescence polarization | inhibition, % at 3.39 µM | hit rate 0.99% among 340,000 | AID 492956;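 active means inhibition above the mean over all tested compounds plus 3 SD, cut at about 30% in these data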;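 further: inhibitors block probe labeling of enzyme so polarization drops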
IMP-1 inh = blocks Pseudomonas aeruginosa IMP-1 metallo-beta-lactamase. purified IMP-1, nitrocefin hydrolysis, epi-absorbance fluorescence. inhibition, % at 5.6 µM. hit rate 0.45% among 290,000. AID 1556;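 active means inhibition above the mean plus 3 SD of all compounds in the same screening run, cut at about 4.5% in these data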
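system = purified recombinant IMP-1 beta-lactamase | amount = 0.2 nM IMP-1, as dispensed | medium = HEPES buffer pH 7.1 with ZnSO4 and Brij 35 | times = 25 °C, 15 min preincubation, 25 min reaction | detection = plate fluorescence quenching by hydrolysis product, ex 480/em 530 nm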
PAFAH1B2 inh = inhibitors of human PAFAH1B2. recombinant PAFAH1B2, FP-rhodamine activity probe, fluorescence polarization. P68402. hit rate 1.2% among 340,000. AID 492953. inhibition, % at 3.39 µM;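 active means inhibition above the mean of all tested compounds plus 3 SD, cut at about 24% in these data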
Target sequence (P68402 whole entry, looked up): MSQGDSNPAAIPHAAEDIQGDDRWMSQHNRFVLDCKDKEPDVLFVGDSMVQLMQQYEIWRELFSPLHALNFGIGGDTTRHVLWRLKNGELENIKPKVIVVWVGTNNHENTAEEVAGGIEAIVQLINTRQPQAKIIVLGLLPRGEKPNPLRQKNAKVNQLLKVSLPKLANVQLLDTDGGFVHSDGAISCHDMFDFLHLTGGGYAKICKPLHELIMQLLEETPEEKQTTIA
A number is an active result; i = inactive; nt = not tested or not shown; ! = not active in a repeat.

SMILES	PAFAH1B3 inh	pPAFAH FP inh	VIM-2 inh	PAFAH2 inh	IMP-1 inh	PAFAH1B2 inh
O=c1[nH]cc(N=Cc2cc(Cl)cc(Cl)c2O)c(=O)[nH]1	i	i	i	i	11.5	i
CC1CCCC(NC(=O)c2cccc(S(=O)(=O)NCc3ccccc3)c2)C1C (configuration not stated)	i	i	nt	i	nt	30
CC1CC(C)CN(C(=O)Cc2c(C(=O)O)[nH]c3ccc(Cl)cc23)C1 (configuration not stated)	i	i	i	i	i	81
COc1ccc(/C=C/C(=O)OCC(=O)Nc2ccc(OC)c(S(=O)(=O)N3CCCCC3)c2)cc1	i	i	i	i	i	i
Nc1c(C(=O)O)ccc2c1C(=O)c1ccccc1C2=O	i	i	i	i	i	i
O=C(c1ccc2c(=O)n(Cc3ccccc3)c(=S)[nH]c2c1)N1CCCC1	i	i	i	i	i	26.4
COC(=O)c1cc(C)sc1NC(=O)c1ccco1	i	i	8.1	i	i	i
COc1ccc(/C=C2\N=C(SC)NC2=O)cc1	i	i	i	i	i	i
Cc1ccc(S(=O)(=O)N(C)C)cc1NC(=O)COC(=O)CCC(=O)c1ccc(F)cc1	i	i	i	i	i	i
Cc1nc2nc(SCc3ccccc3)[nH]n2c(=O)c1C	i	nt	i	i	i	i
Cc1ccc(C2(C)NC(=O)N(CC(=O)Nc3nc(-c4ccccn4)cs3)C2=O)cc1 (configuration not stated)	i	i	nt	i	nt	i
Cc1nc2ccccc2c(=O)n1/N=C/c1ccccc1O	i	i	i	i	i	i
O=C(C=Cc1ccccc1)CC(c1ccccc1)N1CCOCC1 (configuration not stated)	i	nt	nt	i	nt	i
NC(=O)c1ccc(NC(=O)COC(=O)c2cc3c(s2)CCC3)cc1	i	i	nt	i	nt	i
O=C(Nc1nc(-c2ccco2)c(-c2ccco2)s1)C1CCC1	i	28	i	i	i	i
CC(NC(=O)COC(=O)c1cccnc1Cl)C12CC3CC(CC(C3)C1)C2 (configuration not stated)	i	i	nt	44.6	nt	50.5
CCOc1cccc(=O)c2c(C)n(Cc3ccccc3)c(C)c12	i	27	i	i	i	i
CC(=O)Nc1ccc(NC(=O)COC(=O)c2cc(S(=O)(=O)N3CCCC3)ccc2O)cc1	i	i	nt	i	nt	i
COC(=O)c1cccc(Cn2c(Cl)c(/C=N/NC(=O)c3ccco3)sc2=O)c1	i	i	i	i	i	i
N#Cc1cc2cc3c(cc2nc1N1CCOCC1)OCO3	i	i	i	i	4.5	i
CCN1CC=C2C(C#N)=C(N)C(C#N)(C#N)C(CCc3ccccc3)C2C1 (configuration not stated)	i	25	i	i	i	26
Cc1ccc(S(=O)(=O)Nc2ccc(Nc3ccccc3)cc2)cc1	i	29	i	i	i	i
CC(=O)OC1C(=O)N(Cc2ccccc2)C1c1ccc(C)cc1 (configuration not stated)	i	nt	nt	i	nt	i
Cc1nonc1C(=O)N1CCCC(Nc2ccc(C(C)C)cc2)C1 (configuration not stated)	i	i	i	i	i	i
Cc1ccc(-n2c(SCC(=O)N(C)C3CCS(=O)(=O)C3)nc3ccccc3c2=O)c(C)c1 (configuration not stated)	i	i	nt	i	nt	i
SMILES	PAFAH1B3 inh	pPAFAH FP inh	VIM-2 inh	PAFAH2 inh	IMP-1 inh	PAFAH1B2 inh
CC1CCCC(C)N1C(=O)COC(=O)c1cccnc1Cl (configuration not stated)	i	i	nt	i	nt	i
Cc1ccc(Cl)cc1N1CCN(C(=O)c2cc3c(=O)[nH]c4ccccc4c3n2C)CC1	i	i	i	i	i	i
S=c1[nH]nc(-c2ccc(Cl)cc2Cl)n1-c1ccccc1	i	i	i	i	i	i
CNS(=O)(=O)c1cc(N)ccc1C	i	i	i	i	i	i
Cc1cccc(-c2cc3nc(C)cc(NCCCN(C)C)n3n2)c1	i	i	i	i	i	i
O=C(COC(=O)c1ccc([N+](=O)[O-])s1)NCc1ccc(F)cc1	44	26	i	53	i	i
CCOC(=O)/C(=C\C=C1/Sc2cc(OCC)c(OCC)cc2N1CC)C(C)=O	i	i	i	i	4.8	i
CC1CN(CCCCOc2ccc(Cl)c3ccccc23)CC(C)O1 (configuration not stated)	i	i	i	i	4.5	i
O=c1[nH]nnc2c1cnn2-c1ccccc1	i	nt	nt	i	nt	i
COc1cccc(NC(=O)CN(C)C(=O)c2cccc(NS(=O)(=O)c3ccc(Br)cc3)c2)c1	i	nt	nt	i	nt	30
CN(CC(=O)Nc1ccc(F)cc1)C(=O)COC(=O)c1ccc(=O)n(Cc2ccccc2)n1	i	29.2	nt	i	nt	i
COc1cc(OC)cc(-c2n[nH]c(=S)n2-c2ccc3c(c2)OCCO3)c1	i	i	8.1	i	i	i
COc1ccc(C(=O)/C=C/c2ccc(O)cc2)c(O)c1C/C=C(\C)CCC=C(C)C	i	i	nt	i	nt	i
CCSc1cc(N2CCCC2)nc(-c2ccc(Cl)cc2)n1	i	i	nt	i	nt	i
Nc1c(C(=O)NCc2ccccc2)sc2nc(N3CCOCC3)c3c(c12)CCCC3	i	27	i	i	i	i
Cc1ccc(CCNC(=O)CCCn2nc(C)c3c(C)n(-c4ccc(C)cc4)nc3c2=O)cc1	i	i	i	i	i	i
CCc1cc2cc(C)ccc2nc1SCC(=O)N1CC(=O)Nc2ccccc21	i	29.1	i	i	i	i
O=C1c2ccccc2-c2c1cccc2C(=O)N1CCN(C(=O)c2ccco2)CC1	i	i	i	i	i	i
O=C(NCc1ccccc1)C1COc2ccccc2O1 (configuration not stated)	i	i	i	i	i	i
Cc1ccccc1-c1cc2nc(-c3ccc([N+](=O)[O-])cc3)cc(=O)n2[nH]1	i	i	i	i	i	i
Cc1ccc2nc(Cl)nc(-c3ccccc3)c2c1	i	i	i	i	i	i
CC1(c2ccc(Cl)c(Cl)c2)NC(=S)N2C1NC(=S)N2c1ccccc1 (configuration not stated)	i	i	i	i	i	i
CCCC(=O)NC(c1ccco1)c1cc([N+](=O)[O-])c2cccnc2c1O (configuration not stated)	i	29.7	i	i	i	i
COC(=O)c1c(-c2cccnc2)csc1NC(=O)c1cc(C)on1	i	i	9.7	i	i	i
Cc1cccc(N2CCN(C(=O)c3c(-c4ccccc4Cl)noc3C)CC2)c1C	i	i	i	i	i	i
SMILES	PAFAH1B3 inh	pPAFAH FP inh	VIM-2 inh	PAFAH2 inh	IMP-1 inh	PAFAH1B2 inh
Cc1ccc(NC(=O)COC(=O)CC2CCCC2)cc1F	i	30	nt	79	nt	i
CC1C/C(=N/N=C2/NC(=O)CS2)CC(C)(C)C1 (configuration not stated)	i	i	i	i	i	75.8
COc1cc(/C=C2\CC/C(=C\c3cc(OC)c(OC)c(OC)c3)C2=O)cc(OC)c1OC	i	i	i	i	i	i
NC(CO)C(=O)NNCc1ccc(O)c(O)c1O (configuration not stated)	i	28	i	i	i	i
Cn1cc(/C=C2\SC(=S)N(N3CCOCC3)C2=O)c2ccccc21	i	i	i	i	4.8	i
Cc1cc(C)nc(NS(=O)(=O)c2ccc(NC(=O)C3COc4ccccc4O3)cc2)n1 (configuration not stated)	nt	i	i	nt	i	nt
Cc1ccc(SCCC(=O)Nc2ccccc2Br)cc1	i	i	i	i	i	26.4
